Laboratory results reported in ChEMBL document CHEMBL1139834, “Synthesis and structure-activity relationships of new benzodioxinic lactones as potential anticancer drugs” (J Med Chem, 2007).
Calls of active or inactive are those of the source. No cut-off for these calls is given here.

Assays:
HT-29 = test: Cytotoxicity against human HT29 cell line; assay type: cell-based
Outline: (§1)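 Cells grown at 37 °C under 5% CO2 in medium with 2 mM L-glutamine, penicillin, streptomycin and 20% heat-inactivated horse serum. Drug in DMSO (0.5% final) added to exponentially growing cells seeded at 0.8 × 10^5 cells/mL. Coulter counting in quadruplicate at 48 h (L1210) or 96 h (HT-29). IC50 from probit of % growth inhibition versus log dose; four independent runs in triplicate.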

L1210 [1] = test: Cytotoxicity against mouse L1210 cell line; assay type: cell-based; parameters: Activity: concentration or dose not given beside the values; settings: for IC50: Mus musculus, L1210; for Activity: mouse, l1210; outline: as §1
L1210 [2] = test: Cell cycle arrest in mouse L1210 cell line by accumulation at 8N phase at 5 uM after 24 hrs; assay type: functional
Outline: (§2)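 L1210 cells in RPMI 1640 with 2 mM L-glutamine, penicillin, streptomycin and 20% heat-inactivated horse serum, 5% CO2, 37 °C, exposed to several drug concentrations. Cells fixed in 70% ethanol, washed, stained 30 min at room temperature with propidium iodide plus RNAse in PBS, then flow cytometry. Read-out is percentage of cells in each cycle phase after 24 h exposure.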

L1210 [3] = test: Cell cycle arrest in mouse L1210 cell line by accumulation at G2/M phase at 5 uM after 24 hrs; assay type: functional; outline: as §2
L1210 [4] = test: Cell cycle arrest in mouse L1210 cell line by accumulation at G2 phase at 1 uM after 24 hrs; assay type: functional
Outline: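 L1210 cells grown in RPMI 1640 with 2 mM L-glutamine, penicillin, streptomycin and 20% heat-inactivated horse serum at 37 °C, 5% CO2, then drug-exposed (methods 21 h; footnote 24 h). Ethanol (70%) fixed, then washed. Stained 30 min at room temperature in PBS with […] RNase and propidium iodide. Flow cytometry gives % cells in each cycle phase.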

Homo sapiens = organism: Homo sapiens; test: Inhibition of topoisomerase 2 assessed by DNA cleavage complex formation assay
Outline: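 Cleavage complex formed on pYRG plasmid DNA by human topoisomerase II purified from placenta. Linear DNA product quantified by densitometry relative to ellipticine.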

L1210 [5] = test: Cell cycle arrest in mouse L1210 cell line by accumulation at 8N phase at 20 uM after 24 hrs; assay type: functional; outline: as §2
[6] = Effect on DNA sequence recognition assessed by DNase I footprinting assay; assay type: functional
L1210 [7] = test: Cell cycle arrest in mouse L1210 cell line by accumulation at G2/M phase at 1 uM after 24 hrs; assay type: functional; outline: as §2

Structure (SMILES)	IC50 (HT-29) [µM]	IC50 (L1210 [1]) [µM]	other results
CCCCc1c2c(c(C)c3c1Oc1ccccc1O3)C(=O)OC2	17.7	> 100	
CCCc1c2c(c(C)c3c1Oc1ccccc1O3)C(=O)OC2	> 10	> 10	Activity (L1210 [1]): 115%
CCCCCc1c2c(c(C)c3c1Oc1ccccc1O3)C(=O)OC2	9.2	7.2	Activity (L1210 [2]): 35%; Activity (L1210 [3]): 35%
Cc1c2c(c(CCCCCC#N)c3c1C(=O)OC3)Oc1ccccc1O2	> 10	> 10	
Cc1c2c(c(CCCCC#N)c3c1Oc1ccccc1O3)C(=O)OC2	24.1	77	
Cc1c2c(c(CCCCC(=O)O)c3c1Oc1ccccc1O3)C(=O)OC2	> 10	89	
Cc1c2ccncc2c(C)c2c1[nH]c1ccccc12 [ELLIPTECINE]	14.9	0.19	Activity (L1210 [4]): 50%
CCCCCCc1c2c(c(C)c3c1Oc1ccccc1O3)C(=O)OC2	18.2	> 10	Activity (L1210 [1]): 118.3%
CCCCCCc1c2c(c(CCCCCC)c3c1Oc1ccccc1O3)C(=O)OC2	> 10	> 10	
Cc1c2c(c(C)c3cnccc13)Oc1ccccc1O2	22.1	1.2	
Cc1c2c(c(C)c3c1Oc1ccccc1O3)C(=O)OC2	> 100	> 100	
CCCCCCc1c2c(c(C)c3c1C(=O)SC3)Oc1ccccc1O2	34.5	19	
Cc1c2c(c(CCCCCC#N)c3c1Oc1ccccc1O3)C(=O)OC2	0.12	0.54	Activity (Homo sapiens): inactive; Activity (L1210 [2]): 88%
CCc1c2c(c(C)c3c1Oc1ccccc1O3)C(=O)OC2	> 10	> 10	
CCCCCCCc1c2c(c(C)c3c1C(=O)OC3)Oc1ccccc1O2	1.9	3.9	Activity (L1210 [5]): 70%
CCc1c2c(c(C)c3c1C(=O)OC3)Oc1ccccc1O2	> 10	> 10	

Structure (SMILES)	IC50 (HT-29) [µM]	IC50 (L1210 [1]) [µM]	other results
CCCCCc1c2c(c(C)c3c1C(=O)OC3)Oc1ccccc1O2	0.12	1.8	Activity (Homo sapiens): inactive; Activity (L1210 [2]): 80%; Activity (L1210 [3]): 80%; Activity [6]: inactive
CC1OC(=O)C2=C1Oc1ccccc1O2 (stereo not drawn)	> 10	> 10	
Cc1c2c(c(CC(C)CC(C)(C)C)c3c1C(=O)OC3)Oc1ccccc1O2 (stereo not drawn)	> 10	> 10	Activity (L1210 [1]): 70%
Cc1c2c(c(CCCCCN)c3c1Oc1ccccc1O3)C(=O)OC2	5.7	12.8	
CCCc1c2c(c(C)c3c1C(=O)OC3)Oc1ccccc1O2	> 10	> 10	Activity (L1210 [1]): 111%
COc1cccc2c1C(=O)c1c(O)c3c(c(O)c1C2=O)C[C@@](O)(C(=O)CO)C[C@@H]3O[C@H]1C[C@H](N)[C@H](O)[C@H](C)O1 [DOXORUBICIN]	0.48	0.029	Activity (L1210 [7]): 86%
Cc1c2c(c(CC(C)CC(C)(C)C)c3c1Oc1ccccc1O3)C(=O)OC2 (stereo not drawn)	> 10	13.5	
CCCCCCCCc1c2c(c(C)c3c1C(=O)OC3)Oc1ccccc1O2	> 10	> 10	
CNCCCCc1c2c(c(C)c3c1C(=O)OC3)Oc1ccccc1O2	0.54	2.4	Activity (L1210 [2]): 86%; Activity (L1210 [3]): 86%
CCCCCc1c2c(c(C)c3c1Oc1cc(OC)ccc1O3)C(=O)OC2	> 10	> 10	Activity (L1210 [1]): 70%
CCCCCCCc1c2c(c(C)c3c1Oc1ccccc1O3)C(=O)OC2	21.8	> 10	
CCCCCCCCc1c2c(c(C)c3c1Oc1ccccc1O3)C(=O)OC2	> 10	> 10	
CCCCCCc1c2c(c(C)c3c1C(=O)OC3)Oc1ccccc1O2	0.38	2	Activity (L1210 [2]): 86%; Activity (L1210 [3]): 86%
Cc1c2c(c(CCCCCC(=O)O)c3c1Oc1ccccc1O3)C(=O)OC2	> 10	> 10	
CCCCCc1c2c(c(C)c3c1C(=O)OC3)Oc1ccc(OC)cc1O2	> 10	> 10	Activity (L1210 [1]): 78%
